Measurements collected from several papers.
Each line is one published result; the experiments were not run side by side. pIC50: −log10 of the molar value.

Structure (SMILES)	cell line	test	conditions	pIC50
COc1cc(/C=C/C(=O)CC(=O)/C=C/c2ccc(O)c(OC)c2)ccc1O	CHO-K1	cell growth or viability, MTT	72 h	4.35
Cc1ccc2nc(-c3cccnc3)[nH]c2c1	human Rhabdomyosarcoma cell	cell growth or viability, MTT	48 h	4.08
COc1ccccc1CNCC(O)COc1cccc2[nH]c3ccccc3c12 (stereo not shown)	NCI-H1299	cell growth or viability, CCK-8	72 h	4.83
C=CCn1c(-c2ccc([N+](=O)[O-])cc2)nc2ccc(C)cc21	human Rhabdomyosarcoma cell	cell growth or viability, MTT		4.07
Cn1c(-c2nnc(NC(=O)c3cc4c([nH]c5ccccc54)c(-c4ccccc4)n3)s2)cc2ccccc21	HL-60	cell growth or viability, MTT	72 h	4.48
O=C(Cn1ccnc1[N+](=O)[O-])NCc1ccccc1	RAW264.7	cell growth or viability, MTT		< 3.62
CC(C)C[C@H](NC(=O)[C@H](Cc1ccccc1)NC(=O)c1cnccn1)B(O)O	NCI-H1437	cell growth or viability, ATP luminescence		7.89
O=C(/C=C(O)/C=C/c1c[nH]c2ccccc12)/C=C/c1c[nH]c2ccccc12	CHO-K1	cell growth or viability, MTT	72 h	5.10
COc1cc(Nc2nccc(-c3cnn4nc(OC)ccc34)n2)cc(C(F)(F)F)c1	COR-L279	cell growth or viability, ATP luminescence		6.68
CC(=O)O[C@@]12CO[C@@H]1C[C@H](O)[C@@]1(C)C(=O)[C@H](O)C3=C(C)[C@@H](OC(=O)[C@H](O)[C@@H](NC(=O)OC(C)(C)C)c4ccccc4)C[C@@](O)([C@@H](OC(=O)c4ccccc4)[C@H]21)C3(C)C	MDA-MB-436	cell growth or viability, ATP luminescence	72 h	8.43
COc1ccccc1/C=C/CNCC(O)COc1cccc2[nH]c3ccccc3c12 (stereo not shown)	NCI-H1299	cell growth or viability, CCK-8	72 h	5.14
C=CCn1c(-c2ccc(OC)c(OC)c2)nc2ccccc21	human Rhabdomyosarcoma cell	cell growth or viability, MTT		4.30
O=C(/C=C(O)/C=C/c1ccc2ccccc2n1)/C=C/c1c[nH]c2ccccc12	CHO-K1	cell growth or viability, MTT	72 h	4.38
O=C(/C=C(/C=C/c1cccnc1)NC1CCCCC1)/C=C/c1cccnc1	CHO-K1	cell growth or viability, MTT	72 h	4.77
Cc1ncn2c(=O)n(C)nnc12	D54	cell growth or viability, resazurin	7 days	5.22
COc1ccccc1/C=C/CNCC(O)COc1ccc(C2CCCCC2)cc1 (stereo not shown)	NCI-H1299	cell growth or viability, CCK-8	72 h	4.53
COc1cc2c(Oc3ccc(NC(=O)C4(C(=O)Nc5ccc(F)cc5)CC4)cc3F)ccnc2cc1OCCCN1CCOCC1	Rh30	cell growth or viability	72 h	6.22
COc1ccc(-c2nc3ccccc3[nH]2)cc1O	human Rhabdomyosarcoma cell	cell growth or viability, MTT	48 h	4.28
COc1ccccc1/C=C/CNCC(O)COc1ccc2c(c1)[nH]c1ccccc12 (stereo not shown)	NCI-H1299	cell growth or viability, CCK-8	72 h	5.41
COCCCNC(=C\C(=O)/C=C/c1cccnc1)/C=C/c1cccnc1	CHO-K1	cell growth or viability, SRB	72 h	4.62
COc1ccccc1OCCNC(=O)COc1cccc2[nH]c3ccccc3c12	NCI-H1299	cell growth or viability, CCK-8	72 h	< 4.00
COc1cc([C@@H]2c3cc4c(cc3[C@@H](O[C@@H]3O[C@@H]5CO[C@@H](C)O[C@H]5[C@H](O)[C@H]3O)[C@H]3COC(=O)[C@H]23)OCO4)cc(OC)c1O	SMMC-7721	cell growth or viability, MTT	48 h	5.09
Brc1ccc(Nc2nc(N/N=C\c3c[nH]c4ccccc34)nc(Nc3ccccc3)n2)cc1	SK-BR-3	cell growth or viability, SRB	72 h	4.91
O=C(/C=C(/C=C/c1cccnc1)NCCO)/C=C/c1cccnc1	CHO-K1	cell growth or viability, SRB	72 h	< 4.12
Clc1ccc(-c2nc3ccccc3n2Cc2ccccc2)cc1	human Rhabdomyosarcoma cell	cell growth or viability, MTT		4.50

Structure (SMILES)	cell line	test	conditions	pIC50
Cn1nnc2c(C(N)=O)ncn2c1=O	D54	cell growth or viability, resazurin	7 days	4.92
COc1ccccc1/C=C/CNCC(O)COc1cccc2ccccc12 (stereo not shown)	NCI-H1299	cell growth or viability, CCK-8	72 h	4.70
COc1cc(/C=C/C(=O)/C=C(O)/C=C/c2ccncc2)ccc1O	CHO-K1	cell growth or viability, SRB	72 h	4.75
COCCNC(=C\C(=O)/C=C/c1cccnc1)/C=C/c1cccnc1	CHO-K1	cell growth or viability, SRB	72 h	4.14
COc1ccccc1/C=C/CNCC(O)COc1ccc2[nH]c3ccccc3c2c1 (stereo not shown)	NCI-H1299	cell growth or viability, CCK-8	72 h	5.21
O=C(/C=C(O)/C=C/c1ccc[nH]1)/C=C/c1ccc[nH]1	CHO-K1	cell growth or viability, SRB	72 h	4.93
Nc1ccccc1-c1nc2ccccn2c1N	Vero	cell growth or viability, MTT	48 h	4.13
COc1cc(N2CCC(N3CCN(C)CC3)CC2)ccc1Nc1ncc(Cl)c(Nc2ccccc2S(=O)(=O)C(C)C)n1	Rh30	cell growth or viability	72 h	6.52
O=C(O)Cc1ccccc1Nc1c(Cl)cccc1Cl	RAW264.7	reactive oxygen species, inhibitor	LPS-stimulated	4.30
COc1cccc2c1C(=O)c1c(O)c3c(c(O)c1C2=O)C[C@@](O)(C(=O)CO)C[C@@H]3O[C@H]1C[C@H](N)[C@H](O)[C@H](C)O1	CHO-K1	cell growth or viability, MTT	72 h	5.85
Cc1ccc2nc(-c3ccco3)[nH]c2c1	human Rhabdomyosarcoma cell	cell growth or viability, MTT	48 h	< 4.00
CC(C)CNC(=C\C(=O)/C=C/c1cccnc1)/C=C/c1cccnc1	CHO-K1	cell growth or viability, SRB	72 h	4.54
CSc1ccc(-c2nc3ccc(C)cc3n2Cc2ccccc2)cc1	human Rhabdomyosarcoma cell	cell growth or viability, MTT		4.50
Cn1nnc2c(-c3ccccc3)ncn2c1=O	D54	cell growth or viability, resazurin	7 days	5.15
O=C(/C=C(O)/C=C/c1cccs1)/C=C/c1c[nH]c2ccccc12	CHO-K1	cell growth or viability, MTT	72 h	5.23
CC(C)(C)Nc1c(-c2ccc([N+](=O)[O-])cc2)nc2ccccn12	Vero	cell growth or viability, MTT	48 h	4.07
COc1cccc2c1C(=O)c1c(O)c3c(c(O)c1C2=O)C[C@@](O)(C(=O)CO)C[C@@H]3O[C@H]1C[C@H](N)[C@H](O)[C@H](C)O1	CHO-K1	cell growth or viability, SRB	72 h	5.62
CCn1c(-c2nnc(NC(=O)c3cc4c([nH]c5ccccc54)c(-c4cc(OC)c(OC)c(OC)c4)n3)s2)cc2ccccc21	HL-60	cell growth or viability, MTT	72 h	4.36
COc1cc(/C=C/C(=O)/C=C(O)/C=C/c2c[nH]c3ccccc23)ccc1O	CHO-K1	cell growth or viability, SRB	72 h	4.63
c1ccc2[nH]c(-c3ccc4c(c3)OCO4)nc2c1	human Rhabdomyosarcoma cell	cell growth or viability, MTT	48 h	< 4.00
O=C(/C=C(O)/C=C/c1ccncc1)/C=C/c1c[nH]c2ccccc12	CHO-K1	cell growth or viability, MTT	72 h	4.37
CN(C)c1ccc(-c2nc3ccccn3c2NC(C)(C)C)cc1	Vero	cell growth or viability, MTT	48 h	4.06
COc1cc(/C=C/C(=O)/C=C(O)/C=C/c2cccnc2)ccc1O	CHO-K1	cell growth or viability, SRB	72 h	4.44
COc1cc(C(=O)c2csc(-c3ccccc3)n2)cc(OC)c1OC	B16-F1	cell growth or viability, SRB		7.72
